Measurements taken from ChEMBL document CHEMBL1153529, “Synthesis of fluorinated brassinosteroids based on alkene cross-metathesis and preliminary biological assessment” (J Med Chem, 2009).
Activity calls are given as the source filed them. The calls are words filed in the database; no cut-off is given here.

What was measured:
Rattus norvegicus [1] = species on record: Rattus norvegicus; test: Displacement of [35S]tert-butylbicyclo[ 2.2.2]phosphorothionate from GABAA receptor in Wistar rat brain membrane at 100 nM relative to control; type: cell membranes
Summary of the method: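 Membranes from male Wistar rat brain incubated 1 h at 37 °C with 2 nM [35S]TBPS and test compound at 100 nM. Binding expressed as % of buffer-only control samples. Mean ± SD of triplicates or quadruplicates. Kruskal-Wallis global test, then Mann-Whitney-Wilcoxon against control.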

Rattus norvegicus [2] = species on record: Rattus norvegicus; test: Inhibition of [35S]tert-butylbicyclo[ 2.2.2]phosphorothionate binding to GABAA receptor in Wistar rat brain membrane relative to control; type: cell membranes
Summary of the method: (§1)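 Male Wistar rat brain membranes incubated 1 h at 37 °C with 2 nM [35S]TBPS and compound at 1 nM to 10 μM, in duplicates. IC50 estimated as the steroid concentration giving half-maximal inhibition of binding. Imax is the maximal suppression of binding.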

[3] = Inhibition of [35S]tert-butylbicyclo[ 2.2.2]phosphorothionate binding to GABAA receptor in Wistar rat brain membrane; type: cell membranes; summary of the method: as §1
CCRF-CEM = test: Cytotoxicity against human CEM cells after 72 hrs by calcein-AM assay; type: functional, cell-based
Summary of the method: (§2)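 Human normal fibroblast BJ, T-lymphoblastic leukemia CEM and breast carcinoma MCF-7 cells exposed for 72 h to six serial 4-fold dilutions of compound. Surviving cell proportion read by calcein-AM assay and IC50 calculated. Mean ± SD of three independent experiments, each in triplicate. 28-Homocastasterone served as positive control.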

MCF7 = test: Cytotoxicity against human MCF7 cells after 72 hrs by calcein-AM assay; type: functional, cell-based; details: MCF7, 72 h; summary of the method: as §2
BJ = test: Cytotoxicity against human BJ cells after 72 hrs by calcein-AM assay; type: cell-based; summary of the method: as §2
Phaseolus vulgaris [4] = test: Brassinolide type activity in Phaseolus Vulgaris L., cv. Pinto assessed as difference of prolongation of second internode at 0.1 umol/L by second-internode bioassay relative to control; type: functional
Summary of the method: (§3)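 Bean second-internode bioassay. Compound applied in lanolin; second-internode length measured 5 days after application. Activity taken as the difference in internode prolongation (mm) between treated and control plants. Reported concentrations were 10^-10, 10^-7 and 10^-12 mol/L. Mean ± SD.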

Phaseolus vulgaris [5] = test: Brassinolide type activity in Phaseolus Vulgaris L., cv. Pinto assessed as difference of prolongation of second internode at 1 pmol/L by second-internode bioassay relative to control; type: functional; summary of the method: as §3

**Q.** Which results are given for C[C@H]([C@@H](O)[C@H](O)CC(F)(F)C(F)(F)C(F)(F)C(F)(F)C(F)(F)C(F)(F)F)[C@H]1CC[C@H]2[C@@H]3COC(=O)[C@H]4C[C@H](O)[C@H](O)C[C@]4(C)[C@H]3CC[C@]12C?
**A.** Activity (Rattus norvegicus [1]): 47.2%; Imax (Rattus norvegicus [2]): 57.9%; IC50 [3]: 0.9 µM; IC50 (CCRF-CEM): > 50 µM; IC50 (MCF7): > 50 µM; Activity (BJ): Non-toxic

**Q.** With C[C@H]([C@@H](O)[C@H](O)CC(F)(C(F)(F)F)C(F)(F)F)[C@H]1CC[C@H]2[C@@H]3COC(=O)[C@H]4C[C@H](O)[C@H](O)C[C@]4(C)[C@H]3CC[C@]12C as the compound, how does the Activity (Rattus norvegicus [1]) read?
**A.** Its Activity is 56.6%.

**Q.** And the Imax (Rattus norvegicus [2])?
**A.** Its Imax is 59.4%.

**Q.** And the IC50 [3]?
**A.** Its IC50 is 0.1 µM.

**Q.** And the IC50 (CCRF-CEM)?
**A.** The IC50 was greater than 50 µM.

**Q.** What about the IC50 (MCF7) of the same compound?
**A.** Its IC50 is greater than 50 µM.

**Q.** And the Activity (BJ)?
**A.** Its Activity is “Non-toxic”.

**Q.** And the Activity (Phaseolus vulgaris [4])?
**A.** The Activity was 15.9 mm.

**Q.** What about the Activity (Phaseolus vulgaris [5]) of the same compound?
**A.** Its Activity is 10.7 mm.

**Q.** For C[C@H]([C@@H](O)[C@H](O)CC(F)(F)C(F)(F)C(F)(F)F)[C@H]1CC[C@H]2[C@@H]3COC(=O)[C@H]4C[C@H](O)[C@H](O)C[C@]4(C)[C@H]3CC[C@]12C, which Activity (Rattus norvegicus [1]) is on record?
**A.** The Activity was 95.1%.

**Q.** And the IC50 (CCRF-CEM)?
**A.** The IC50 was greater than 50 µM.

**Q.** What about the IC50 (MCF7) of the same compound?
**A.** The IC50 was greater than 50 µM.

**Q.** And the Activity (BJ)?
**A.** Its Activity is “Non-toxic”.

**Q.** What about the Activity (Phaseolus vulgaris [4]) of the same compound?
**A.** The Activity was “Active”.

**Q.** Which IC50 (CCRF-CEM) does the source give for CC(C(O)C(O)CC(F)(F)C(F)(F)C(F)(F)C(F)(F)C(F)(F)C(F)(F)F)C1CCC2C3CC(=O)C4CC(O)C(O)CC4(C)C3CCC12C (centres undefined) here?
**A.** Its IC50 is greater than 50 µM.

**Q.** What about the IC50 (MCF7) of the same compound?
**A.** The IC50 was greater than 50 µM.

**Q.** And the Activity (BJ)?
**A.** Its Activity is “Non-toxic”.

**Q.** With CC(=O)[C@H]1CC[C@H]2[C@@H]3CC[C@H]4C[C@H](O)CC[C@]4(C)[C@H]3CC[C@]12C [BREXANOLONE] as the compound, how does the Activity (Rattus norvegicus [1]) read?
**A.** Its Activity is 56.2%.

**Q.** And the Imax (Rattus norvegicus [2])?
**A.** Its Imax is 79%.

**Q.** And the IC50 [3]?
**A.** Its IC50 is 0.08 µM.

**Q.** What does the source list for CC[C@@H](C(C)C)[C@@H](O)[C@H](O)[C@@H](C)[C@H]1CC[C@H]2[C@@H]3CC(=O)[C@H]4C[C@H](O)[C@H](O)C[C@]4(C)[C@H]3CC[C@]12C?
**A.** IC50 (CCRF-CEM): 13 µM; IC50 (MCF7): > 50 µM; Activity (BJ): Non-toxic

**Q.** Which IC50 (CCRF-CEM) does the source give for CC(C(O)C(O)CC(F)(F)C(F)(F)C(F)(F)F)C1CCC2C3CC(=O)C4CC(O)C(O)CC4(C)C3CCC12C (centres undefined) here?
**A.** The IC50 was 35.3 µM.

**Q.** What about the IC50 (MCF7) of the same compound?
**A.** Its IC50 is 48.2 µM.

**Q.** What about the Activity (BJ) of the same compound?
**A.** Its Activity is “Non-toxic”.

**Q.** Which IC50 (CCRF-CEM) does the source give for C[C@H]([C@@H](O)[C@H](O)CC(F)(C(F)(F)F)C(F)(F)F)[C@H]1CC[C@H]2[C@@H]3CC(=O)C4C[C@H](O)[C@H](O)C[C@]4(C)[C@H]3CC[C@]12C (some centres undefined) here?
**A.** The IC50 was greater than 50 µM.

**Q.** What about the IC50 (MCF7) of the same compound?
**A.** The IC50 was greater than 50 µM.

**Q.** What about the Activity (BJ) of the same compound?
**A.** Its Activity is “Non-toxic”.
